pKi: −log10 of the molar value.
Experiments:
D(3) dopamine receptor = D(3) dopamine receptor (Rattus norvegicus, UniProt P19020); assay: Binding affinity to rat dopamine D3 receptor
[1] = target: Muscarinic acetylcholine receptor M3 (Homo sapiens, UniProt P20309); assay: Binding affinity to human muscarinic M3 receptor
[2] = target: Delta-type opioid receptor (Homo sapiens, UniProt P41143); assay: Binding affinity to human delta opioid receptor
[3] = target: Alpha-2A adrenergic receptor (Homo sapiens, UniProt P08913); assay: Binding affinity to human adrenergic alpha2A receptor
[4] = target: 5-hydroxytryptamine receptor 4 (Cavia porcellus, UniProt O70528); assay: Displacement of [3H]GR113808 from 5HT4 receptor in guinea pig striatal membranes; type: cell membranes, Striatum, Membrane
5-hydroxytryptamine receptor 4 (Cavia porcellus, UniProt O70528), sequence (O70528 whole entry): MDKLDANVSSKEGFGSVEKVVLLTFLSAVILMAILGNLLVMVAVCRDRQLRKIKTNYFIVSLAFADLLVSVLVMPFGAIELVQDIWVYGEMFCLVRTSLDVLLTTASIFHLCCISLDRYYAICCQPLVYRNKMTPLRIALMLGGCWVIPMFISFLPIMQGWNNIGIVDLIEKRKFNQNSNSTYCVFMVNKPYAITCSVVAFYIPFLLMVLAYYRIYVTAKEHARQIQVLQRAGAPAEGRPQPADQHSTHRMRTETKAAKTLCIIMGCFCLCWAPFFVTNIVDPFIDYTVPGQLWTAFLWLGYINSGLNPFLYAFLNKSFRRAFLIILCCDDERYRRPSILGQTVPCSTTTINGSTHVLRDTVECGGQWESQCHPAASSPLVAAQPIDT

[5] = target: T1, Alpha-2B adrenergic receptor (Homo sapiens, UniProt P18089); assay: Binding affinity to human adrenergic alpha2B receptor
T1 sequence (P18089 whole entry): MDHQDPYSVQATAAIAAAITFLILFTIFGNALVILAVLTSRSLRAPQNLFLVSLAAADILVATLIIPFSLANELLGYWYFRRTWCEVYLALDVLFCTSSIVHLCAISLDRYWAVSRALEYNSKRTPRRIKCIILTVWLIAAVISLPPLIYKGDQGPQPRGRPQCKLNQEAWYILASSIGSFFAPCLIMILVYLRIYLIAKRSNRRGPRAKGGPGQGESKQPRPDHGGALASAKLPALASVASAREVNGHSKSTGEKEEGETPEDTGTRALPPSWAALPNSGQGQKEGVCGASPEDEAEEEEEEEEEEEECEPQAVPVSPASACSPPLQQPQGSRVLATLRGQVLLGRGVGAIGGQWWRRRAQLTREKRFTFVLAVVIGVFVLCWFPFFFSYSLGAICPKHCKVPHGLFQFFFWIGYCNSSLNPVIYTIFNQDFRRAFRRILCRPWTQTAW
Procedure, shortened: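 Radioligand binding run by the NIMH Psychoactive Drug Screening Program as part of a broad receptor and binding-site panel, which included α1A, α1B, α1D and α2A–C subtypes. Affinity is expressed as Ki.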

[6] = target: 5-hydroxytryptamine receptor 7 (Homo sapiens, UniProt P34969); assay: Binding affinity to human 5-HT7 receptor
5-hydroxytryptamine receptor 7, sequence (P34969 whole entry): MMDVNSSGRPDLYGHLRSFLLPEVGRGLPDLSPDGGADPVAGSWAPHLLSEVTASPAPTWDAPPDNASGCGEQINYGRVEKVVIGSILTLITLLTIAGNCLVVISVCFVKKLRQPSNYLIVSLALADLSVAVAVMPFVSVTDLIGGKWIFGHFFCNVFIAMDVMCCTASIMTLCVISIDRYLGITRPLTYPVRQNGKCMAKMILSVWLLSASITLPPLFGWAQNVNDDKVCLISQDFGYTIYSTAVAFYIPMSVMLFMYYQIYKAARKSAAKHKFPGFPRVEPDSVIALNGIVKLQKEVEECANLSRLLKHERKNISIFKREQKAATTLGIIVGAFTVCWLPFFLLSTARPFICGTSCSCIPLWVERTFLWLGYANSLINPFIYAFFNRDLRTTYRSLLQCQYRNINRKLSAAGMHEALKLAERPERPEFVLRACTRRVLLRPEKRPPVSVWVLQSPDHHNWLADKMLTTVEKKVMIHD

[7] = target: Sodium-dependent noradrenaline transporter (Homo sapiens, UniProt P23975); assay: Binding affinity to human NET
Sodium-dependent noradrenaline transporter, sequence (P23975 whole entry): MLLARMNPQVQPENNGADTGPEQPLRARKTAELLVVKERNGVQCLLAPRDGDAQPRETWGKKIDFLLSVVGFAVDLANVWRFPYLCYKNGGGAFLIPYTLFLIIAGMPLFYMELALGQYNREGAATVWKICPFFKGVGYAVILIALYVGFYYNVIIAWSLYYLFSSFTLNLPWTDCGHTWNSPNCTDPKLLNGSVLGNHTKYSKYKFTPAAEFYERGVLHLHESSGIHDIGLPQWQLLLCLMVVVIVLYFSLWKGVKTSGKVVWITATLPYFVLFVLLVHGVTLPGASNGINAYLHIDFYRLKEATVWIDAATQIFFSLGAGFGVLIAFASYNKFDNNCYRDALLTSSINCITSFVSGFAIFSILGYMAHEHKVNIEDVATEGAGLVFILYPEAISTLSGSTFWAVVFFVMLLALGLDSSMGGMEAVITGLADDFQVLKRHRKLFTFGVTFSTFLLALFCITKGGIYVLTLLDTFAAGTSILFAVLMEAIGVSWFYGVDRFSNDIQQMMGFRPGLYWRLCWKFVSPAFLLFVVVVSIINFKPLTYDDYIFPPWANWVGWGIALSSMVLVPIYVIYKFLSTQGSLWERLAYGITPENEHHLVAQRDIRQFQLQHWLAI

[8] = target: 5-hydroxytryptamine receptor 6 (Homo sapiens, UniProt P50406); assay: Binding affinity to human 5-HT6 receptor
5-hydroxytryptamine receptor 6, sequence (P50406 whole entry): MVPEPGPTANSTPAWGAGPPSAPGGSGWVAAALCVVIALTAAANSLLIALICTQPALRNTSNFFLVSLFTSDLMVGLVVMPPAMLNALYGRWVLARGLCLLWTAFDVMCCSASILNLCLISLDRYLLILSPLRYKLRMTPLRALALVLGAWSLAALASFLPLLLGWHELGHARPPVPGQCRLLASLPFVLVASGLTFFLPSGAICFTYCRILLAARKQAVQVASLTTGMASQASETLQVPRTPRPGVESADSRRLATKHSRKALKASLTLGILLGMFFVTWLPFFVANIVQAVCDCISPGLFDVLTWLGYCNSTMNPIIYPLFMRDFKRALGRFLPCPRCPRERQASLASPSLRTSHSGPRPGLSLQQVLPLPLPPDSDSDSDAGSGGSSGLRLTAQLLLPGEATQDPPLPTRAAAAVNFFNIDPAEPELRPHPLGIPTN

[9] = target: 5-hydroxytryptamine receptor 2B (Homo sapiens, UniProt P41595); assay: Binding affinity to human 5-HT2B receptor
[10] = target: 5-hydroxytryptamine receptor 2A (Homo sapiens, UniProt P28223); assay: Binding affinity to human 5-HT2A receptor
5-hydroxytryptamine receptor 2A, sequence (P28223 whole entry): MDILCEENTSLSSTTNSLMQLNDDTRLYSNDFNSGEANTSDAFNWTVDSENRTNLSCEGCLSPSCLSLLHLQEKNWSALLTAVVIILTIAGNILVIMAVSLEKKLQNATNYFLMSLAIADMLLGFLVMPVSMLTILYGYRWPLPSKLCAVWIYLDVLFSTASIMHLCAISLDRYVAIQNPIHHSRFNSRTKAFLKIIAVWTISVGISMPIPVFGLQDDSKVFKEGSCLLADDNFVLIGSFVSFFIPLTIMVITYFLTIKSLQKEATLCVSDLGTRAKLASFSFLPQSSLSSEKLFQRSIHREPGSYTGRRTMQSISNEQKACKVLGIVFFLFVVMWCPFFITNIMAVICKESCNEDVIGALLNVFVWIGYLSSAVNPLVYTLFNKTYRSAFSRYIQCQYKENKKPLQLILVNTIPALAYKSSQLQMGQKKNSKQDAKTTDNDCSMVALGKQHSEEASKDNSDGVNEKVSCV

[11] = target: 5-hydroxytryptamine receptor 4 (Homo sapiens, UniProt Q13639); assay: Displacement of [3H]GR113808 from human recombinant 5HT4 receptor expressed in HEK293 cells; type: cell-based
[12] = target: Muscarinic acetylcholine receptor M2 (Homo sapiens, UniProt P08172); assay: Binding affinity to human muscarinic M2 receptor
Muscarinic acetylcholine receptor M2, sequence (P08172 whole entry): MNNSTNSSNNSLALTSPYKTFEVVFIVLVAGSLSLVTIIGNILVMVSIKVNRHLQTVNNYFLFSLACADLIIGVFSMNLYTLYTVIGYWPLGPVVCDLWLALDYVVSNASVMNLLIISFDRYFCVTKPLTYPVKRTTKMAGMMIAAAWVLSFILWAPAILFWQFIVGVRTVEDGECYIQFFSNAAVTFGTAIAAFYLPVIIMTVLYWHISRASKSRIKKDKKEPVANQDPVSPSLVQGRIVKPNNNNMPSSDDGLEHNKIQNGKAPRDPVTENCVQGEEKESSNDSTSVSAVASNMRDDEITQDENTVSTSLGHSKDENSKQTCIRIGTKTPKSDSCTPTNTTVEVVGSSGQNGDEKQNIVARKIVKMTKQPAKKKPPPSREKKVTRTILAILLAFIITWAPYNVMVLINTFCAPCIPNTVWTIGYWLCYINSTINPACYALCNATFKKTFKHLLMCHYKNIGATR

Mu-type opioid receptor = Mu-type opioid receptor (Homo sapiens, UniProt P35372); assay: Binding affinity to human mu opioid receptor
[13] = Binding affinity to rat sigma 2 receptor
[14] = target: T2, Alpha-1B adrenergic receptor (Homo sapiens, UniProt P35368); assay: Binding affinity to human adrenergic Alpha-1B receptor
T2 sequence (P35368 whole entry): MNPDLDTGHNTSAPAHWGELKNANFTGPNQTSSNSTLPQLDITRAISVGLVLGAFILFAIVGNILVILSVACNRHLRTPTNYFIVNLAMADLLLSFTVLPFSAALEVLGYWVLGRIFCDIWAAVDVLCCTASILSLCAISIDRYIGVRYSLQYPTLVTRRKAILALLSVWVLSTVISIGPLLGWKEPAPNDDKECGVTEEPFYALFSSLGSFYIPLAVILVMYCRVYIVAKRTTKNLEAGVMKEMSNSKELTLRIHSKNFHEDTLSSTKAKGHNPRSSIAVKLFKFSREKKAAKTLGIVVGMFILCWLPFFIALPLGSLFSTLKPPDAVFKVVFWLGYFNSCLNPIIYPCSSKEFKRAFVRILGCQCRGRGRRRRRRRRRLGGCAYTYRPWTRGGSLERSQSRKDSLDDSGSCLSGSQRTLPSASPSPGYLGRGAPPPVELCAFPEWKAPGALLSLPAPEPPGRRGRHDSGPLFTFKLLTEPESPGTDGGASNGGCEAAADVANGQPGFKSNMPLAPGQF

[15] = target: T3, Alpha-1A adrenergic receptor (Homo sapiens, UniProt P35348); assay: Binding affinity to human adrenergic alpha1A receptor
T3 sequence (P35348 whole entry): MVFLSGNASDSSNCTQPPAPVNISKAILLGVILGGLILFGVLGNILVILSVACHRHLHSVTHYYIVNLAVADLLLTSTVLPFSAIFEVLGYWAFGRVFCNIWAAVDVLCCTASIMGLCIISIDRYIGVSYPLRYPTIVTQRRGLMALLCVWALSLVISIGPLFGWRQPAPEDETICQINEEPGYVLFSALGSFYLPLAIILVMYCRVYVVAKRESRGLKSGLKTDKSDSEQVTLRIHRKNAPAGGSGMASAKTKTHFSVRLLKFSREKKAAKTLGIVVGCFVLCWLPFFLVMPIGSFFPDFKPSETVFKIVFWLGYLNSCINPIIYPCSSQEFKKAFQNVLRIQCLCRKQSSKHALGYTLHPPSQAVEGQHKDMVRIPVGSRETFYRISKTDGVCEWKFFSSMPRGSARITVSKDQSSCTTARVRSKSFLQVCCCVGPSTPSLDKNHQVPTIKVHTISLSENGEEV

[16] = target: GABA-A receptor; agonist GABA site; assay: Binding affinity to human GABAA receptor; type: protein-complex assay
[17] = target: Beta-2 adrenergic receptor (Rattus norvegicus, UniProt P10608); assay: Binding affinity to rat adrenergic beta2 receptor
[18] = target: 5-hydroxytryptamine receptor 1B (Homo sapiens, UniProt P28222); assay: Binding affinity to human 5-HT1B receptor
[19] = target: Alpha-1D adrenergic receptor (Homo sapiens, UniProt P25100); assay: Binding affinity to human adrenergic Alpha-1D receptor
[20] = target: Kappa-type opioid receptor (Homo sapiens, UniProt P41145); assay: Binding affinity to human kappa opioid receptor
[21] = target: Beta-1 adrenergic receptor (Rattus norvegicus, UniProt P18090); assay: Binding affinity to rat adrenergic beta-1 receptor
Beta-1 adrenergic receptor, sequence (P18090 whole entry): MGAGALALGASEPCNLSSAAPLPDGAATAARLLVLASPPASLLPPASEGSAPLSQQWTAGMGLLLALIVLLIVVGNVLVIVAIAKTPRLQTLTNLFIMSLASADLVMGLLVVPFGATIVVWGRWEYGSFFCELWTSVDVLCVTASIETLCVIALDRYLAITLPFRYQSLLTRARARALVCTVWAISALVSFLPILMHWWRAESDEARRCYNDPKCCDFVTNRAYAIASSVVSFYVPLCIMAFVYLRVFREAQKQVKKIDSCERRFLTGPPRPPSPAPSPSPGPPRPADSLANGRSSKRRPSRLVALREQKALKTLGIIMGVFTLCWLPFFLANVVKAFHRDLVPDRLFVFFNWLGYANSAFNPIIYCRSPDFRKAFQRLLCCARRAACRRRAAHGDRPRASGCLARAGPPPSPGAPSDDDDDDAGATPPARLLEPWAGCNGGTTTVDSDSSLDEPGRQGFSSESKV

[22] = target: 5-hydroxytryptamine receptor 5A (Homo sapiens, UniProt P47898); assay: Binding affinity to human 5-HT5A receptor
[23] = target: Muscarinic acetylcholine receptor M5 (Homo sapiens, UniProt P08912); assay: Binding affinity to human muscarinic M5 receptor
Muscarinic acetylcholine receptor M5, sequence (P08912 whole entry): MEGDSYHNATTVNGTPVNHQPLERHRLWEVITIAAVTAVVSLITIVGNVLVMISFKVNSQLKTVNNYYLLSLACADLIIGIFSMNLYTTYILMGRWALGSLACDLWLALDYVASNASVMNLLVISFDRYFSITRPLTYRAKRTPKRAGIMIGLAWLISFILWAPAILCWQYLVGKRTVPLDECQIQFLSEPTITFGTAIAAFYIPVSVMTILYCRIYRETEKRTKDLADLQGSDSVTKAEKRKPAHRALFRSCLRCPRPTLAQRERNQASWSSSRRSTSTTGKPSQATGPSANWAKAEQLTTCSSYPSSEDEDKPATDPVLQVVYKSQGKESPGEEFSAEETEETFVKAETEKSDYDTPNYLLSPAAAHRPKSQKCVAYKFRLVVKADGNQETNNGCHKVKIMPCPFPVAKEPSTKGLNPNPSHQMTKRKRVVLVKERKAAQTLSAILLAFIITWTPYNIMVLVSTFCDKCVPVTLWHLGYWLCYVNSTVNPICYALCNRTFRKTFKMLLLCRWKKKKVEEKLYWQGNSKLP

Histamine H3 receptor = Histamine H3 receptor (Cavia porcellus, UniProt Q9JI35); assay: Binding affinity to guinea pig histamine H3 receptor
Histamine H4 receptor = Histamine H4 receptor (Cavia porcellus, UniProt Q91ZY3); assay: Binding affinity to guinea pig histamine H4 receptor
[24] = target: 5-hydroxytryptamine receptor 1A (Homo sapiens, UniProt P08908); assay: Binding affinity to human 5-HT1A receptor
5-hydroxytryptamine receptor 1A, sequence (P08908 whole entry): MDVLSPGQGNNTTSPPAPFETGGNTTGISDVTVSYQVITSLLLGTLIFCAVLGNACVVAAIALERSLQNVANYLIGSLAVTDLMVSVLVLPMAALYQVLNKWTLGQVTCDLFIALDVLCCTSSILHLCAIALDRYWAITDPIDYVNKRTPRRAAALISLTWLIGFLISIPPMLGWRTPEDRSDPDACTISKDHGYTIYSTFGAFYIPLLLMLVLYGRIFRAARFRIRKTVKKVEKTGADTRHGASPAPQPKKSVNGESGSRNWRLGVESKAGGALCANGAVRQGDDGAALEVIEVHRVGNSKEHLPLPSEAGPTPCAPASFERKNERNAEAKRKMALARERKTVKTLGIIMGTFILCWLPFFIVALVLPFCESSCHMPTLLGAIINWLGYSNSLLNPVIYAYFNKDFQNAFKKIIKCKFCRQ

Delta-type opioid receptor, sequence (P41143 whole entry): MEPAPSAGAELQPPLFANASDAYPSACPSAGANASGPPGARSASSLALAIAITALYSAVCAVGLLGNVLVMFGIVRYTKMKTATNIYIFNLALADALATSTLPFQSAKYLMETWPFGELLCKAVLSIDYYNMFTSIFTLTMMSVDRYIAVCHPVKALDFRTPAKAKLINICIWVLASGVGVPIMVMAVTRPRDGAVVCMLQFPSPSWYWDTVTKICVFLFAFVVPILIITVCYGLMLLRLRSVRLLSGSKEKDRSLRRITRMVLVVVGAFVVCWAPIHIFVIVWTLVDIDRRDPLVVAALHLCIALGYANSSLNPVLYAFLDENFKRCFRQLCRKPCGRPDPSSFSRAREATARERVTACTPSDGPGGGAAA

Structure (SMILES) | pKi (D(3) dopamine receptor) | pKi [1] | pKi [2] | pKi [3] | pKi [4] | pKi [5] | pKi [6] | pKi [7] | pKi [8] | pKi [9] | pKi [10] | pKi [11] | pKi [12] | pKi (Mu-type opioid receptor) | pKi [13] | pKi [14] | pKi [15] | pKi [16] | pKi [17] | pKi [18] | also measured
CCCCN1CCC(COC(=O)c2ccc(N)c(OC)c2)CC1 | 5.20 | 5.96 | < 5.00 | < 5.00 | 9.13 | < 5.00 | < 5.00 | < 5.00 | < 5.00 | 5.54 | < 5.00 | 8.62 | < 5.00 | < 5.00 | 6.83 | 5.37 | < 5.00 | < 5.00 | < 5.00 | < 5.00 | pKi [19]: < 5.00; pKi [20]: < 5.00; pKi [21]: 5.36; pKi [22]: < 5.00; pKi [23]: 5.39; pKi (Histamine H3 receptor): 5.78; pKi (Histamine H4 receptor): < 5.00; pKi [24]: < 5.00
CCCCN1CCC(COC(=O)c2cc(Cl)c(NC)c3c2OCCO3)CC1 | 6.47 | 6.08 | < 5.00 | 5.65 | 9.24 | 6.17 | 5.24 | 5.49 | 6.31 | 7.18 | 5.75 | 8.70 | 6.36 | < 5.00 | 8.10 | < 5.00 | 6.28 | < 5.00 | < 5.00 | 6.09 | pKi [19]: 5.64; pKi [20]: < 5.00; pKi [21]: < 5.00; pKi [22]: 5.07; pKi [23]: 6.01; pKi (Histamine H3 receptor): < 5.00; pKi (Histamine H4 receptor): < 5.00; pKi [24]: 6.52
